A selection: hits, their analogues and other compounds. The true share with any hit is near 7.6%.
HEK293 NFkB inh: inhibitors of PMA/ionomycin-induced NF-kB reporter, primary screen, antigen receptor NF-kB inhibitor project, cell-based, HEK-293 luciferase reporter, luminescence; HEK-293 NF-kB luciferase reporter; inhibition, % at 3 µM; hit rate 0.21% among 62,000;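 active means inhibition above the mean of all tested compounds plus 3 SD, cut at about 40% in these data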
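Signal: luciferase luminescence; Material: HEK-293 cells with stable firefly luciferase reporter driven by four HIV NF-kB elements; Probe or stimulus: PMA with ionomycin; Replication: tested once; Times: 1 h compound pretreatment, then 16 h stimulation at 37 °C, 5% CO2; Benchmarks: DMSO and 10 µM reference inhibitor; Evaluation: per-plate % inhibition versus controls.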
D1 allo mod: D1 CRE-luciferase signal change, two-sided – cell-based, HEK293 D1, dopamine EC30, D1 allosteric modulator project, primary screen | D(1A) dopamine receptor (Homo sapiens), P21728 | dopamine EC30 potentiation; actives deviate in either direction | B-score at 10 µM | hit rate 5.9% among 58,000;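 active means luminescence count or its row- and column-corrected plate score outside the 99.7% band of the plate's sample wells, on either side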
Target sequence (P21728 whole entry, looked up): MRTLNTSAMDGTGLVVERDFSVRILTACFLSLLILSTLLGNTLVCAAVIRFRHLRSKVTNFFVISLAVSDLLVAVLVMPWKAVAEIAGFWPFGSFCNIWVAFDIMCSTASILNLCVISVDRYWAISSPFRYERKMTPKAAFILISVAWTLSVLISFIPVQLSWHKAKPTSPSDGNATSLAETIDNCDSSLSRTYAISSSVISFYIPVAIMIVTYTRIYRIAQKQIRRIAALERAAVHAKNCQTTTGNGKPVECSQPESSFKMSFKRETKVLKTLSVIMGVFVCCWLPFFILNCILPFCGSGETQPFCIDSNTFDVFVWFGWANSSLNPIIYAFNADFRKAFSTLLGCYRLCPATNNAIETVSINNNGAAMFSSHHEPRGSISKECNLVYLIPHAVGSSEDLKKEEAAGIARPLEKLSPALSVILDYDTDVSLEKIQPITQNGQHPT
hDAT+cocaine: changed hDAT dopamine uptake under cocaine IC80, either direction, primary screen, cocaine antagonist project, cell-based, LLC-PK1 hDAT, [14C]-dopamine uptake, MLSMR; B-score at 10 µM; AID 449768, 2010; hit rate 1.3% among 110,000; LLC-PK1 hDAT cells, [14C]-dopamine uptake with cocaine IC80; actives deviate in either direction; Sodium-dependent dopamine transporter (Homo sapiens), Q01959;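 active means Z score or B-score, a plate-position-corrected score, falls beyond the plate's 99.7% confidence bounds, in either direction; inactive means both scores lie inside the 99.7% bounds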
M1 agonist: M1 muscarinic receptor agonists, primary screen, CHO-M1 cells, Fluo-4 calcium, agonist mode | Muscarinic acetylcholine receptor M1 | Fluo-4 calcium fluorescence; hits give high values | hit rate 3% among 64,000 | AID 626, 2007 | B-score at 10 µM;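 active means fluorescence rise, raw or as B-score row- and column-corrected plate score, outside the 99.7% band of its plate's samples, either direction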
Jurkat viability: cytotoxicity toward Jurkat T cells, primary screen, cytotoxicity control, cell-based, Jurkat E6.1, 60K MLSMR library. Jurkat E6.1 viability, ATP luminescence, 48 h. inhibition, % at 4 µM. hit rate 1.2% among 56,000. AID 463, 2006;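 active means inhibition above the mean inhibition of all tested compounds plus 3 SD, cut at about 28% in these data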
M1 antag: antagonists of rat M1 muscarinic receptor; Muscarinic acetylcholine receptor M1 (Rattus norvegicus), P08482; CHO-M1 cells, Fluo-4 calcium, ACh EC80 antagonist mode; hits give low values; hit rate 3.4% among 64,000; B-score at 10 µM;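 active means calcium fluorescence response, raw or row-and-column corrected B-score, differing from the plate sample mean either way at a set confidence level, mostly lower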
D1 mod confirm: D1 receptor positive allosteric modulators, retest, confirmation, cell-based, HEK293 D1, CRE-luciferase, duplicate | shares compounds with D1 allo mod | dopamine EC30 potentiation; hits give high values | luminescence at 10 µM | hit rate 88% among 2,200;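 active means luminescence in either of two replicates above the same-plate mean plus 3 SD of the low-dose dopamine control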
D1 ag no DA: D1 receptor agonism without dopamine, confirmation, mechanism study for D1 allosteric modulator project, cell-based, HEK293 D1, CRE-luciferase, secondary assay 1 | luminescence at 10 µM | hit rate 0.8% among 1,900 | luminescence, no dopamine; hits give high values | shares compounds with D1 allo mod | AID 646, 2007; in the data active means luminescence above about 3900
Isoprot counter: alters isoproterenol CRE-luciferase response in HEK293 cells; hit rate 63% among 2,200; shares compounds with D1 allo mod; HEK293 D1 CRE-luciferase, isoproterenol EC30 counter-screen; AID 647; calls only at 10 µM;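 active means luminescence in either replicate above plate mean of wells with a partly effective reference agonist dose plus 3 SD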;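 further: isoproterenol raises cAMP through native beta-adrenoceptor Gs so signal bypasses D1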
Of the large screens only hits and unclear results are named; the others gave an inactive call (follow-up assays come after a bar, where shown).

O=C(NCCc1ccccc1)N1c2ccccc2Sc2ccccc21	none (no result: HEK293 NFkB inh, D1 allo mod, M1 agonist, Jurkat viability, M1 antag)
O=C(NCCc1csc(-c2cccnc2)n1)c1cccs1	none (no result: D1 allo mod, hDAT+cocaine)
CCn1c(=NC(=O)CN2C(=O)CCC2=O)sc2c(OC)ccc(OC)c21	D1 allo mod 5.4 | D1 mod confirm 11544 | Isoprot counter inactive
COC(=O)c1ccccc1NC(=O)CSc1nnc(C(C)NC(=O)c2ccc(Cl)cc2Cl)n1C (stereo not drawn)	none (no result: HEK293 NFkB inh, D1 allo mod, M1 agonist, Jurkat viability, M1 antag)
CCN1C(=O)/C(=C2\C=Cc3ccccc3N2CC)SC1=S	none (no result: HEK293 NFkB inh, D1 allo mod, M1 agonist, Jurkat viability, M1 antag)
O=C(O)Cn1c(-c2cscn2)nc2ccccc21	none
COc1ccc(N=CC2=C(O)CCCC2=O)cc1	none
CCOCC(=O)Nc1c(C(=O)OCC)oc2ccccc12	D1 allo mod 8.8 | D1 mod confirm 17016 | D1 ag no DA inactive | Isoprot counter active
COC(=O)c1ccccc1NC(=O)C1CCCC1	D1 allo mod 6.6 | D1 mod confirm 9916 | D1 ag no DA inactive | Isoprot counter active
COc1ccc(-c2cc(N)n(S(=O)(=O)c3c(F)c(F)c(F)c(F)c3F)n2)cc1OC	D1 allo mod 4.9, Jurkat viability 88 | D1 mod confirm 11216 | D1 ag no DA inactive | Isoprot counter active
Cc1cc2nc(-c3ccc(NC(=O)C(C)C)cc3)oc2cc1C	D1 allo mod 5.79 (no result: hDAT+cocaine) | D1 mod confirm inactive | D1 ag no DA inactive | Isoprot counter inactive
Cc1cccc(OCC(=O)NC(C)C(=O)N/N=C/c2c(OCc3ccccc3)ccc3ccccc23)c1 (stereo not drawn)	none (no result: HEK293 NFkB inh, D1 allo mod, M1 agonist, Jurkat viability, M1 antag)
CCOc1ccc(-c2nnc(-c3ccco3)o2)cc1OCC	D1 allo mod 15 | D1 mod confirm 17272 | D1 ag no DA inactive | Isoprot counter active
O=C(NC1CCCCC1)c1ccccc1NC(=O)C1CC(=O)N(c2ccccc2)C1 (stereo not drawn)	none (no result: HEK293 NFkB inh, D1 allo mod, M1 agonist, Jurkat viability, M1 antag)
CCOc1cc(S(=O)(=O)N(CC)CC)ccc1Br	D1 allo mod 12.1 | D1 mod confirm 11820 | D1 ag no DA inactive | Isoprot counter active
Cc1c(C(=O)NC2CCCc3ccccc32)oc2ccc(S(=O)(=O)N3CCOCC3)cc12 (stereo not drawn)	D1 allo mod 5.98 (no result: Jurkat viability) | D1 mod confirm 7816 | D1 ag no DA inactive | Isoprot counter active
CC(C)Cn1nc(NC(=O)C2CCCO2)c2cc3ccccc3nc21 (stereo not drawn)	D1 allo mod 11.7 (no result: hDAT+cocaine) | D1 mod confirm 16892 | Isoprot counter active
Cc1onc(-c2ccccc2Cl)c1C(=O)Nc1ccc(S(=O)(=O)NCC2CCCO2)cc1 (stereo not drawn)	none
C1CCc2nnc(-c3nnc4n3CCCCC4)n2CC1	none
CNC(=O)CSc1nc2nc(C)cc(C)n2n1	none (no result: HEK293 NFkB inh, D1 allo mod, M1 agonist, Jurkat viability, M1 antag)
Cc1cc(C)n2c3c(c(C#N)c2n1)CCCC3	D1 allo mod 2.94 | D1 mod confirm 9512 | D1 ag no DA inactive | Isoprot counter inactive
CCOc1ccccc1OCc1nn2c(COc3ccccc3)nnc2s1	none
COC(=O)CSc1nnc(-c2ccco2)n1-c1ccc(C)cc1	D1 allo mod 15 | D1 mod confirm 17312 | D1 ag no DA inactive | Isoprot counter active
Cc1cccc(Cn2c(N(C)Cc3ccccc3)nc3c2c(=O)[nH]c(=O)n3C)c1	D1 allo mod 8 | D1 mod confirm 19408 | D1 ag no DA inactive | Isoprot counter active
O=C(NC1CCCC1)c1cnn2c(C(F)(F)F)cc(-c3ccco3)nc12	none (no result: Jurkat viability)
CCCC(=O)OCC(=O)Nc1cc(C(C)(C)C)nn1-c1ccccc1	D1 allo mod 4.7 | D1 mod confirm 6968 | Isoprot counter inactive
CN1CCN(c2c(F)cc3c(=O)c(C(=O)O)cn4c3c2SCC4)CC1	none
CCCCNC(=O)Nc1ccc(Br)cn1	D1 allo mod 7.18 (no result: Jurkat viability) | D1 mod confirm 12048 | D1 ag no DA inactive | Isoprot counter inactive
CCOc1cc(-c2nnc(-c3ccco3)o2)cc(OCC)c1OCC	none
CC(C)Cn1c(SCc2nnc(-c3cccs3)o2)nc(O)cc1=O	none
CCC1(CC)C(=O)C2=C3C1[C@H](C(=O)OC)CC(C(=O)OC)C[C@H]3n1c(=O)n(C)c(=O)n1[C@H]2C (stereo partly drawn)	none (no result: HEK293 NFkB inh, D1 allo mod, M1 agonist, Jurkat viability, M1 antag)
CN(C)C=Nc1nonc1N	none
CC1=CC(C)(C)N(C)C(=O)N1c1ccc(Cl)cc1	none (no result: HEK293 NFkB inh, D1 allo mod, M1 agonist, Jurkat viability, M1 antag)
COc1ccc(CCN(Cc2nc(-c3ccccc3)no2)Cc2nc(-c3ccccc3)no2)cc1OC	none
CCOC(=O)N1CCC(N2C(=O)c3ccccc3C2Nc2ccccc2C)CC1 (stereo not drawn)	none
CN(C)S(=O)(=O)N1CCN(S(=O)(=O)c2ccc(F)cc2)CC1	none
COCCOC(=O)C1=C(C)N=C2SCCC(=O)N2C1/C=C/c1ccccc1 (stereo not drawn)	none
COc1ccc(-c2cnnn2-c2ccc(N)cc2)cc1OC	D1 allo mod 11 | D1 mod confirm 19800 | D1 ag no DA inactive | Isoprot counter active
CC(C)Nc1nc(NC(C)C)nc(N(C)C(N)=O)n1	D1 allo mod 7.7 | D1 mod confirm 17056 | D1 ag no DA inactive | Isoprot counter active
CCOC(=O)c1oc2ccccc2c1NC(=O)COC	D1 allo mod 20.5 | D1 mod confirm 20772 | D1 ag no DA inactive | Isoprot counter active
CCCNC(=O)CN(CCc1ccccc1)S(C)(=O)=O	none (no result: HEK293 NFkB inh, D1 allo mod, M1 agonist, Jurkat viability, M1 antag)
Cc1ccc2[nH]c3c(c2c1)CN(C(=O)CN1c2ccc(F)cc2CCC1C)CC3 (stereo not drawn)	none (no result: HEK293 NFkB inh, D1 allo mod, M1 agonist, Jurkat viability, M1 antag)
N#Cc1c(-c2ccccc2)nc(N2CCCCCC2)[nH]c1=O	D1 allo mod 12.5 | D1 mod confirm 26112 | D1 ag no DA inactive | Isoprot counter active
COc1ccc(N(Cc2ccccc2)C(=O)CSc2nnc(Cn3nnc4ccccc43)o2)cc1	none (no result: HEK293 NFkB inh, D1 allo mod, M1 agonist, Jurkat viability, M1 antag)
O=c1[nH]c2c(s1)C(c1ccco1)C1C3CCC(C3)C1S2 (stereo not drawn)	D1 allo mod 25.9 (no result: Jurkat viability) | D1 mod confirm 19088 | D1 ag no DA inactive | Isoprot counter active
